Measurements from ChEMBL document CHEMBL2046273, “3-Hydroxy-1H-quinazoline-2,4-dione derivatives as new antagonists at ionotropic glutamate receptors: molecular modeling and pharmacological studies” (Eur J Med Chem, 2012).
The source made the active and inactive calls. The rule behind the calls is not given here.

Key:
[1] = Displacement of [3H]kainate from high affinity kainate receptor in rat cortical membrane; format: cell membranes
[2] = Antagonist activity at AMPA receptor in mouse cortical wedge assessed as inhibition of S-AMPA-induced membrane depolarization by electrophysiological assay; format: functional
[3] = Antagonist activity at NMDA receptor in mouse cortical wedge assessed as inhibition of NMDA-induced membrane depolarization by electrophysiological assay; format: functional
Glutamate NMDA receptor = test: Displacement of [3H]glycine from NMDA receptor in rat cortical synaptical membrane; format: cell membranes
[4] = Displacement of [3H]AMPA from AMPA receptor in rat cortical synaptical membrane; format: cell membranes
Rattus norvegicus [5] = species: Rattus norvegicus; test: Displacement of [3H]AMPA from AMPA receptor in rat cortical synaptical membrane at 100 uM; format: cell membranes
Outline: (§1)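 Rat cortical membranes, test compound at 100 µM single concentration. Diluted in buffer from a 1 mM stock in 50% DMSO. Result given as percent inhibition of specific radioligand binding. Determinations were done in triplicate, 3–4 separate experiments.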

[6] = target: Glutamate NMDA receptor (Rattus norvegicus) (UniProt P35439+Q00959+Q00960+Q00961+Q62645+Q8VHN2+Q9R1M7); test: Displacement of [3H]glycine from NMDA receptor in rat cortical synaptical membrane at 100 uM; format: cell membranes; outline: as §1
Rattus norvegicus [7] = species: Rattus norvegicus; test: Displacement of [3H]kainate from kainate receptor in rat cortical membrane at 100 uM; format: cell membranes; outline: as §1
Mus musculus [8] = species: Mus musculus; test: Antagonist activity at NMDA receptor in mouse cortical wedge assessed as inhibition of NMDA-induced membrane depolarization at 10 uM by electrophysiological assay; format: functional
Outline: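 Mouse cortical wedge preparation; antagonism measured as inhibition of depolarization evoked by NMDA, with test compound at 10 µM.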

[9] = (§2) Neuroprotective activity in organotypic Wistar rat hippocampal CA1 region slices assessed as protection from oxygen-deprivation-induced neuronal damage at 30 uM dosed during 30 mins insult and subsequent 24 hrs recovery period by propidium iodide staining-based fluorescence analysis (reference value: 57 +/- 8%); format: functional
[10] = Antagonist activity at kainate receptor in Wistar rat acute hippocampal CA1 region slices assessed as reduction in field excitatory postsynaptic potential amplitude at basal conditions at 1 uM by electrophysiological analysis; format: functional; settings: Hippocampus
[11] = Antagonist activity at kainate receptor in Wistar rat acute hippocampal CA1 region slices assessed as reduction in field excitatory postsynaptic potential amplitude at basal conditions at 5 uM by electrophysiological analysis; format: functional; settings: Hippocampus
Hippocampus [12] = test: Neuroprotective activity in Wistar rat acute hippocampal CA1 region slices assessed as protection from oxygen glucose deprivation-induced anoxic depolarization at 5 uM administered 15 mins before and during 7 mins oxygen glucose deprivation challenge; format: functional
Outline: (§3)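 Acute rat hippocampal slices superfused with aCSF, compound in DMSO (final under 0.001%). Applied 15 min before and during 7-min OGD. Anoxic depolarization recorded in CA1 as negative DC voltage shift, with loss of fepsp followed on reperfusion with oxygenated glucose-containing aCSF. n = 3 (1 µM) or 6 (5 µM).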

Hippocampus [13] = test: Neuroprotective activity in Wistar rat acute hippocampal CA1 region assessed as protection from oxygen glucose deprivation-induced anoxia depolarization at 1 uM administered 15 mins before and during 7 mins oxygen-deprivation challenge; format: functional, tissue-based; outline: as §3
[14] = Antagonist activity at kainate receptor in Wistar rat acute hippocampal CA1 region slices assessed as reduction of kainate-induced field excitatory postsynaptic potential suppression at 1 uM by electrophysiological analysis relative to untreated pre-drug level (reference value: 52.1 +/- 15.3%); format: functional, Hippocampus; design: scale not given: the % may be the effect or the level left
Hippocampus [15] = test: Neuroprotective activity in Wistar rat hippocampal CA1 region assessed as change in field excitatory postsynaptic potential at basal conditions at 1 to 5 uM by electrophysiological analysis; format: functional, tissue-based
[16] = as §2, with “at 1” for “at 30”; format: functional
Mus musculus [17] = test: Anticonvulsant activity in Swiss albino mouse assessed as protection from PTZ-induced seizures at 30 mg/kg, po administered 30 mins before PTZ challenge measured after 30 mins; format: functional
Outline: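 Male Swiss albino mice (23–30 g), housed 15 per cage, 23 ± 1 °C, 12 h light/dark. Test drug dispersed in 1% sodium carboxymethylcellulose and given orally in 10 ml/kg. PTZ given 90 mg/kg s.c. 30 min later. Clonic generalized convulsions scored over 30 min, expressed as % protection.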

| SMILES | IC50 [1] [µM] | IC50 [2] [µM] | Ki (Glutamate NMDA receptor) [µM] | Ki [4] [µM] | Imax [6] [%] | other results |
| --- | --- | --- | --- | --- | --- | --- |
| O=c1[nH]c2cc(C(F)(F)F)c([N+](=O)[O-])cc2c(=O)n1O | 7 | – | 1.3 | 0.26 | – | – |
| O=C(O)c1ccccc1C(=O)Nc1cc2c(=O)n(O)c(=O)[nH]c2cc1C(F)(F)F | 25 | – | – | – | 10 | Imax (Rattus norvegicus [5]): 8% |
| O=c1[nH]c2cc(C(F)(F)F)ccc2c(=O)n1O | 37.6 | – | 0.85 | 4.8 | – | – |
| NS(=O)(=O)c1cccc2c1c([N+](=O)[O-])cc1nc(O)c(O)nc12 [NBQX] | 7 | 0.2 | – | 0.07 | 3 | inhibition (Mus musculus [8]): inactive; Activity [9]: 20% |
| O=C(O)c1cc(O)c2c(Cl)cc(Cl)cc2n1 | – | 52 | 0.08 | – | – | Imax (Rattus norvegicus [5]): 5%; Imax (Rattus norvegicus [7]): 8%; IC50 [3]: 4.7 µM |
| O=c1[nH]c2cc(Cl)c([N+](=O)[O-])cc2c(=O)n1O | 19.1 | – | 1.1 | 1.3 | – | – |
| O=C(O)c1ccccc1C(=O)Nc1cc2c(=O)n(O)c(=O)[nH]c2cc1Cl | – | – | – | – | – | inhibition at 1 µM [10]: 19.2%; inhibition at 5 µM [11]: 39.6%; Activity (Hippocampus [12]): 92.2%; Activity (Hippocampus [13]): inactive; Activity [14]: 85.8%; Activity (Hippocampus [15]): Active |

Second part, led by results:

| IC50 [1] [µM] | IC50 [2] [µM] | Ki (Glutamate NMDA receptor) [µM] | Ki [4] [µM] | Imax [6] [%] | SMILES | other results |
| --- | --- | --- | --- | --- | --- | --- |
| 4.2 | 1.5 | 0.8 | 0.72 | – | O=Cc1ccn(-c2cc3c(=O)n(O)c(=O)[nH]c3cc2C(F)(F)F)c1 | IC50 [3]: 7 µM |
| – | – | – | 20 | 21 | COn1c(=O)[nH]c2cc(C(F)(F)F)c(-n3cnnc3)cc2c1=O | Imax (Rattus norvegicus [7]): 0% |
| 32 | – | 6.1 | 6.1 | – | Nc1cc2c(=O)n(O)c(=O)[nH]c2cc1C(F)(F)F | – |
| – | – | 6.5 | – | – | O=c1[nH]c2cc(C(F)(F)F)c(-n3cnnc3)cc2c(=O)n1O | Activity [16]: 29%; Activity (Mus musculus [17]): 65.5% |
| 17.3 | 2.9 | 5.1 | 0.46 | – | O=C(O)c1ccn(-c2cc3c(=O)n(O)c(=O)[nH]c3cc2C(F)(F)F)c1 | IC50 [3]: > 50 µM |
| – | – | – | 126 | 32 | O=c1[nH]c2cc(C(F)(F)F)c(-n3cccc3)cc2c(=O)n1O | Imax (Rattus norvegicus [7]): 10% |
